A short description of series [1]: Toxicokinetic / pharmacokinetic study of insulin injection in Beagle dogs. The format is in vivo, Beagle dogs (Canis lupus familiaris). The conditions noted are these: subcutaneous, across all doses (0.5, 1, 1.5 IU/kg vs Lantus 1.5 IU/kg), Fig. 5.
The test system of series [2] is animals. The series is described as follows: In vivo immunogenicity studies in animals. The settings on record: no details given.
In series [3] the target is T1, insulin receptor isoform B (IR-B) (Homo sapiens, UniProt P06213). The series is described as follows: Insulin receptor binding assay. The settings on record: CHO cell lysates, [125I]-labeled insulin competition; Fig. 6D. Summed up:
(§1)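 CHO cells expressing insulin receptor isoforms A and B were grown in DMEM with 10% FBS and 1% penicillin-streptomycin, then serum-starved. Cell lysates were incubated with [125I]-insulin with or without excess unlabeled competitor. Bound and free tracer were separated by gel filtration and radioactivity was counted per fraction. IC50 values came from competitive binding curves.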

Series [4] concerns the target T1, insulin receptor isoform B (IR-B). The experiment in a line: Insulin receptor phosphorylation assay. The settings on record: CHO cells expressing insulin receptor; phospho-specific ELISA; Fig. 6B. The format is cell-based. Put shortly: (§2)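 CHO cells expressing IR isoforms A and B were cultured in DMEM with 10% FBS and 1% penicillin-streptomycin, then serum-starved. Cells were exposed to insulin at 0.1, 1 or 10 nM for 5, 15 or 30 min. Lysates were applied to anti-phosphotyrosine-coated wells and detected with an HRP-conjugated secondary antibody. Receptor phosphorylation was quantified from absorbance.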
A general note: An ELISA detects its analyte on a solid surface through an enzyme-linked reagent.

The target of series [5] is T2, insulin receptor isoform A (IR-A) (Homo sapiens, UniProt P06213). The series is described as follows: Insulin receptor binding assay. The settings on record: CHO cell lysates, [125I]-labeled insulin competition; Fig. 6C. Summed up: as §1
T2 sequence (P06213 28-1370 isoform P06213-2 limits assumed): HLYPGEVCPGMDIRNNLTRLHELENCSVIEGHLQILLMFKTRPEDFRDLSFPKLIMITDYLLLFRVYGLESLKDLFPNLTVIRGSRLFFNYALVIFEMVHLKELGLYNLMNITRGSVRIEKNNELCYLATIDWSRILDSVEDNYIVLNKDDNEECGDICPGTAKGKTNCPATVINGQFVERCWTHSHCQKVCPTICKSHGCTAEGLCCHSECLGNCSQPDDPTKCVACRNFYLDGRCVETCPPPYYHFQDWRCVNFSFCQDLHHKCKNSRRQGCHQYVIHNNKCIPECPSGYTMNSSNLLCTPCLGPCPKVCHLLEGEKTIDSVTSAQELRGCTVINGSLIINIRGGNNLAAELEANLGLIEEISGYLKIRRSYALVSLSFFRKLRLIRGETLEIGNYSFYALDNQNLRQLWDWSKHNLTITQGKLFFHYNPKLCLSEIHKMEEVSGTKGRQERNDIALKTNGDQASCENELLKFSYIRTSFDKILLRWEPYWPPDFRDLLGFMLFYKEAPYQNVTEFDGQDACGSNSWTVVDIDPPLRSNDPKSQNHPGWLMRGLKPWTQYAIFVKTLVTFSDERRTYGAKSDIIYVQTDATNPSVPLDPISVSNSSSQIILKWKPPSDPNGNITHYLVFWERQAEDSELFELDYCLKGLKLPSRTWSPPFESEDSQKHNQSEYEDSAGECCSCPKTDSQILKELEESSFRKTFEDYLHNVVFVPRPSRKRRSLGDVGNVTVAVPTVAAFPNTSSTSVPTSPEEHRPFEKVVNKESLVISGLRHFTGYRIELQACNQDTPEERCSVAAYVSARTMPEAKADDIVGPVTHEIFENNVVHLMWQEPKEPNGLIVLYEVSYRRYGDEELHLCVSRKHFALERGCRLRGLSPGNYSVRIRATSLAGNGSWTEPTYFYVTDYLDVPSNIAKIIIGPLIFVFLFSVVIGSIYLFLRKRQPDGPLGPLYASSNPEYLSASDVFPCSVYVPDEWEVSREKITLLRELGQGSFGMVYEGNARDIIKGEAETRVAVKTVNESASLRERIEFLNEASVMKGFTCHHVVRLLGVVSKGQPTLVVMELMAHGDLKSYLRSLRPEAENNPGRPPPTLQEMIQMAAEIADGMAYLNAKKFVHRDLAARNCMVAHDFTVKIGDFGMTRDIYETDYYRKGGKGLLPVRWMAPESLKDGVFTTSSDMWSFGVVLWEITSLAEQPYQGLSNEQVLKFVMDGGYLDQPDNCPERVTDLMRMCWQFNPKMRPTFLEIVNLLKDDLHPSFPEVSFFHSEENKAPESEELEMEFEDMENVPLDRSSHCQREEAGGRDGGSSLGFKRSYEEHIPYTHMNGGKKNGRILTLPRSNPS
T2 sequence (P06213 763-1382 limits assumed): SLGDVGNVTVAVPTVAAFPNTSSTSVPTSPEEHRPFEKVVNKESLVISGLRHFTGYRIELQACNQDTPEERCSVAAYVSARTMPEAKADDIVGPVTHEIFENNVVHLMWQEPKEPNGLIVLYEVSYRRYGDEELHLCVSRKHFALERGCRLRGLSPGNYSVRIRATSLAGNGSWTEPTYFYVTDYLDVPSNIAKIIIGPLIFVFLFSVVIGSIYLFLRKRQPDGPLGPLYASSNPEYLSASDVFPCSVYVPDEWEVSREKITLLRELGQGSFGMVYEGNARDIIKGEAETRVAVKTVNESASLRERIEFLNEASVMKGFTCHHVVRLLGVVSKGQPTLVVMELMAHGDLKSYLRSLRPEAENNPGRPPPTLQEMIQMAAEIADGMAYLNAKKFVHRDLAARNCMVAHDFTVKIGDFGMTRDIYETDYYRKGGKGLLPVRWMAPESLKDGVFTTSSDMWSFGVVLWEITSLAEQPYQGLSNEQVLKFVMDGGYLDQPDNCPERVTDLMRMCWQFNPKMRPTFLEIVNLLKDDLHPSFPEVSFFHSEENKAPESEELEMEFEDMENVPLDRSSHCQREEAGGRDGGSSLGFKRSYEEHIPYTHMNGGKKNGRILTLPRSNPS
In series [6] the target is insulin-like growth factor 1 receptor (IGF-1R) (Homo sapiens, UniProt P08069). The experiment in a line: IGF-1R binding assay. The settings on record: H19-7/IGF-1R cell line, [125I]-labeled IGF competition; Fig. 6E.
Chain of insulin-like growth factor 1 receptor (IGF-1R) (P08069 31-736 limits assumed): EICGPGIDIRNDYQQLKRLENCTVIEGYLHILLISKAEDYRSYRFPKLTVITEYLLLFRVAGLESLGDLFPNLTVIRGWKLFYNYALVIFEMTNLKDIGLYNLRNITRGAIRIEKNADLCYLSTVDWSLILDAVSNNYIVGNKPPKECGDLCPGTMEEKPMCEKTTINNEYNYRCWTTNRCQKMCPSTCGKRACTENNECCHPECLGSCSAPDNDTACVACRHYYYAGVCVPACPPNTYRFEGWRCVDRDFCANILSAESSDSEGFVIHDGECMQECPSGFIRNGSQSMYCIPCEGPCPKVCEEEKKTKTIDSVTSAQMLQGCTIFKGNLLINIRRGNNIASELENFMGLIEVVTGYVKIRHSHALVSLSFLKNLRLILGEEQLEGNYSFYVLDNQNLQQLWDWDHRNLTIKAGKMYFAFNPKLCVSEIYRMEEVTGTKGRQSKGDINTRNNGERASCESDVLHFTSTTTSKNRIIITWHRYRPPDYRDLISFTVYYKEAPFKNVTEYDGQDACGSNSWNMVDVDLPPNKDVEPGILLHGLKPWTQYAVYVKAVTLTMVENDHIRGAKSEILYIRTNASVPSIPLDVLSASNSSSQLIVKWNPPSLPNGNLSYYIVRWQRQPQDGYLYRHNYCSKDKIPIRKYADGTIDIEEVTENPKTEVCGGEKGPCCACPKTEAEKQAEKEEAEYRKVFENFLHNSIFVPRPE
Chain of insulin-like growth factor 1 receptor (IGF-1R) (P08069 741-1367 limits assumed): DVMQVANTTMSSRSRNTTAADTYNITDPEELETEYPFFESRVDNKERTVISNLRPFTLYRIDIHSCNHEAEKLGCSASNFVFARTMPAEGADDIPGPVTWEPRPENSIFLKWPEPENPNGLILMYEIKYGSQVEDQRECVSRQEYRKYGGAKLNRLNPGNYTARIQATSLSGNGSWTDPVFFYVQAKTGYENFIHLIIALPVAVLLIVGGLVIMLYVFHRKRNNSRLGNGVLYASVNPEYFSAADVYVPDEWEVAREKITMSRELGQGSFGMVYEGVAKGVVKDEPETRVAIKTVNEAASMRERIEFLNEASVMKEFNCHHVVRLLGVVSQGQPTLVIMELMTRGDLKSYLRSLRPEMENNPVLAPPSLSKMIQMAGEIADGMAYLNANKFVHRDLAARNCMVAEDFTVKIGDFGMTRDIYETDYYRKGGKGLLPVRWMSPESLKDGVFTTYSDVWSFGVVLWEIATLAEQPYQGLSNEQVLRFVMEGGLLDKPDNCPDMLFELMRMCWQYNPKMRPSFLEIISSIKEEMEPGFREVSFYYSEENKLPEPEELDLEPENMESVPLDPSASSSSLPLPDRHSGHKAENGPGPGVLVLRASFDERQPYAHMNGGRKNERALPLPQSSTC
In series [7] the test system is type 1 diabetic rats. The format is in vivo, NOD rats. Summed up: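 […]. […] Single dose: overnight fast, then tail-vein glucose by glucometer at 1, 2, 4 and 6 h. Multiple dose: daily injections, glucose at 2, 4 and 6 h post-injection. Triplicate measurements, means reported.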

In series [8] the target is T2, insulin receptor isoform A (IR-A). The experiment in a line: Insulin receptor phosphorylation assay. The conditions noted are these: CHO cells expressing insulin receptor; phospho-specific ELISA; Fig. 6A. The format is cell-based. Summed up:
as §2

Series [9] deals with insulin lisargine (human). The experiment in a line: crystal structure.
Series [10] addresses insulin lisargine (human). The experiment in a line: crystal structure. This is another data set of the same source.

We go through 2 substances from PMC12464261 (Scientific Reports, 2025).

Like-named read-outs stand apart in the source and are kept apart here.

T1 sequence (P06213 28-758 limits assumed): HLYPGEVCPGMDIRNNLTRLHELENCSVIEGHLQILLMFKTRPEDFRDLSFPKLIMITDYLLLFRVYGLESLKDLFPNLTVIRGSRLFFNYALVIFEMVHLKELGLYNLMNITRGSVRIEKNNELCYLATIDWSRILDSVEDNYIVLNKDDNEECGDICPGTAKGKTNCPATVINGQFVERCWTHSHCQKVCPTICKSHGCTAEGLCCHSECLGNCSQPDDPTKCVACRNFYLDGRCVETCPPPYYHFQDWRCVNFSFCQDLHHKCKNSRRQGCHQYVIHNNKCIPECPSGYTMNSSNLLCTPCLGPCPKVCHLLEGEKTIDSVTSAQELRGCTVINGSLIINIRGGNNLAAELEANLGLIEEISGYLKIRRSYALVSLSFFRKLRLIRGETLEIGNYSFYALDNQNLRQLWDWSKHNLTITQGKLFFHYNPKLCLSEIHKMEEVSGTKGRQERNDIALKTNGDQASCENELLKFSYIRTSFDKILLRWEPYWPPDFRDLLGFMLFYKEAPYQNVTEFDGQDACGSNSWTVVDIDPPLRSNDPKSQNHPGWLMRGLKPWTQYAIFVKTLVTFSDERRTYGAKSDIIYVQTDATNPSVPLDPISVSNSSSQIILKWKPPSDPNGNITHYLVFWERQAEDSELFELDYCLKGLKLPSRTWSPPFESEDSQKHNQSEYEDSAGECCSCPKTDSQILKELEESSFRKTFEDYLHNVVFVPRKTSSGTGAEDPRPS
T1 sequence (P06213 763-1382 limits assumed): as the sequence (P06213 763-1382 limits assumed) above

insulin lisargine: the “plasma insulin concentrations compared with Lantus (insulin glargine)” value in series [1] is on record as “no significant differences”. Moreover, in series [2], the immunogenicity in animals entry is “favorable safety profile”. Also, the “binding affinity to IR-B compared with Lantus” value in series [3] is given as “comparable binding affinities”. The “IR-B phosphorylation levels compared with Lantus” value in [4] is reported as “no significant differences”. The “binding affinity to IR-A compared with Lantus” value in series [5] is “comparable binding affinities”. For the same substance, in [6], the “IGF-1R binding affinity / IC50 compared with Lantus (insulin glargine)” value is on record as “no significant differences in binding affinity or IC50 values”. In addition, the “glucose-lowering effect compared with glargine” value in series [7] (5 IU/kg (abstract)) is “significantly outperformed glargine”. The “blood glucose levels compared with solvent control, multiple-dose” value in series [7] (daily administration, at 2, 4 and 6 h post-administration, Fig. 4B) is “significant reductions”. Also, the “glucose-lowering effects compared with Aspart Insulin” value in series [7] (equivalent dose of 5 IU/kg, single-dose and multiple-dose studies) is on record as “comparable to the clinical drug Aspart Insulin”. The “time of most pronounced glucose-lowering effect, multiple-dose” value in series [7] (multiple-dose, 5 IU/kg group, Fig. 4B) turned out to be 4 h. The “time of peak glucose-lowering effect, multiple-dose” value in series [7] (multiple-dose, 10 IU/kg, Fig. 4B) is listed as 6 h. Also, in series [7] (single dose (2.5, 5, 10 IU/kg), at 1, 2, 4 and 6 h post-administration, Fig. 4A), the “blood glucose levels compared with solvent control, single-dose” value is listed as “statistically significant reductions”. In [7] (single dose, Fig. 4A), the “time point of most pronounced glucose-lowering effect, single-dose” value turned out to be 4 h. In series [8], the “IR-A phosphorylation levels compared with Lantus” value is reported as “no significant differences”.
What is called stoichiometry N is a count of units in the complex or per binding partner. On to insulin lisargine (ligand), for which the figures for the stoichiometry N in series [9] and in [10] were 6 and 2, respectively.
